Source: ChEMBL document CHEMBL5108003, “Identification of 2-hydroxybenzoic acid derivatives as selective SIRT5 inhibitors” (Eur J Med Chem, 2022)

target: T1, NAD-dependent protein deacylase sirtuin-5, mitochondrial (Homo sapiens, UniProt Q9NXA8); experiment: Inhibition of human SIRT5 using fluorogenic substrate preincubated for 1 hr in presence of NAD followed by substrate addition and measured after 15 to 30 mins by trypsin-coupled fluorescence plate reader analysis
Target sequence in this assay (Q9NXA8 whole entry): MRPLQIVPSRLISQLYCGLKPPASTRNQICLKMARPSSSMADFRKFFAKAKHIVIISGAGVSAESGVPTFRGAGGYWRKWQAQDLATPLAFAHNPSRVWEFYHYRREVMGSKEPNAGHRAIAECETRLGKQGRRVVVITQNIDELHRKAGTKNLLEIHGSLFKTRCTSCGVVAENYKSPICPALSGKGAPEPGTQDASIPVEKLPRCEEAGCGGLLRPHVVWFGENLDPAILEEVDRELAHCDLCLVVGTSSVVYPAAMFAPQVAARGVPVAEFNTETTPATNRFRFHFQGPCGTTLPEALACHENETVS

IC50 | SMILES
201 µM | CC(=O)Nc1ccc(-c2csc(Nc3ccc(C(=O)O)cc3)n2)cc1
26.8 µM | O=C(O)c1ccc(NC(=S)Nc2nc(-c3cccc(C(F)(F)F)c3)cs2)cc1O
> 400 µM | CCOC(=O)c1ccc(Nc2nc(-c3ccc(NC(C)=O)cc3)cs2)cc1O
24.3 µM | O=C(O)c1ccc(NC(=S)Nc2nc(-c3ccc(C(F)(F)F)cc3)cs2)cc1O

target: T1, NAD-dependent protein deacylase sirtuin-5, mitochondrial; experiment: Stabilization of human SIRT5 assessed as change in melting temperature at 100 uM by thermal shift assay
In short: (§1)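 Recombinant wild-type SIRT5 at 0.2 mg/ml final in 20 mM Bis-Tris propane pH 7.5 with 150 mM NaCl. The dye was 0.1 mM 1,8-ANS, and compound was at 100 μM with DMSO as the vehicle reference. Wells were overlaid with silicon oil and heated continuously from 25 °C to 90 °C. Tm came from fluorescence melt curves versus the DMSO control. Each reaction was run in quadruplicate.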
Target sequence in this assay (Q9NXA8 37-310 limits assumed): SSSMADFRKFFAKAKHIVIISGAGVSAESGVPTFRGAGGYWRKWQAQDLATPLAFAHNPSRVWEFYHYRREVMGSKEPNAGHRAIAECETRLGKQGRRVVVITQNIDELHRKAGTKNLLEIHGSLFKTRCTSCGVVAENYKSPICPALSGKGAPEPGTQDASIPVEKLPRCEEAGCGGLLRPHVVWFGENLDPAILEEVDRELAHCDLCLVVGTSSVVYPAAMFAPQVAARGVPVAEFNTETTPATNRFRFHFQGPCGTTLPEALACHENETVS

ΔTm | SMILES
0.9 °C | CC(=O)Nc1ccccc1-c1csc(NC(=S)Nc2ccc(C(=O)O)c(O)c2)n1
1.6 °C | O=C(O)c1ccc(NC(=S)Nc2nc(-c3ccc([N+](=O)[O-])cc3F)cs2)cc1O
0.72 °C | O=C(O)c1ccc(NC(=S)Nc2nc(-c3cccc(O)c3)cs2)cc1O
0.9 °C | COc1ccc(-c2csc(NC(=S)Nc3ccc(C(=O)O)c(O)c3)n2)cc1
1.8 °C | O=C(O)c1ccc(NC(=S)Nc2nc(-c3ccc([N+](=O)[O-])c(F)c3)cs2)cc1O
0.9 °C | CNS(=O)(=O)c1ccc(-c2csc(NC(=S)Nc3ccc(C(=O)O)c(O)c3)n2)cc1
1.9 °C | O=C(O)c1ccc(NC(=S)Nc2nc(-c3ccc(F)c(S(=O)(=O)NCc4ccccc4)c3)cs2)cc1O
0.8 °C | O=C(O)c1ccc(NC(=S)Nc2nc(-c3ccc(O)cc3)cs2)cc1O
1.8 °C | N#Cc1ccc(-c2csc(NC(=S)Nc3ccc(C(=O)O)c(O)c3)n2)cc1F
1.4 °C | Cc1ccc(-c2csc(NC(=S)Nc3ccc(C(=O)O)c(O)c3)n2)cc1
2.1 °C | N#Cc1ccc(-c2csc(NC(=S)Nc3ccc(C(=O)O)c(O)c3)n2)cc1
1.5 °C | CC(=O)Nc1cccc(-c2csc(NC(=S)Nc3ccc(C(=O)O)c(O)c3)n2)c1
1.22 °C | O=C(O)c1ccc(NC(=S)Nc2nc(-c3cccc(F)c3)cs2)cc1O
0.53 °C | CC(=O)Nc1ccc(-c2csc(Nc3ccc(C(=O)O)cc3)n2)cc1
1.8 °C | O=C(O)c1ccc(NC(=S)Nc2nc(-c3ccc([N+](=O)[O-])c(S(=O)(=O)NCc4ccccc4)c3)cs2)cc1O
1.9 °C | O=C(O)c1ccc(NC(=S)Nc2nc(-c3ccc(F)cc3F)cs2)cc1O
1.1 °C | O=C(O)c1ccc(NC(=S)Nc2nc(-c3cccc(C(F)(F)F)c3)cs2)cc1O

ΔTm | SMILES
1 °C | O=C(O)c1ccc(NC(=S)Nc2nc(-c3ccccc3F)cs2)cc1O
1.1 °C | O=C(O)c1ccc(NC(=S)Nc2nc(-c3ccc(Cl)cc3)cs2)cc1O
0.12 °C | CCOC(=O)c1ccc(Nc2nc(-c3ccc(NC(C)=O)cc3)cs2)cc1O
1.2 °C | O=C(O)c1ccc(NC(=S)Nc2nc(-c3ccc(Br)cc3)cs2)cc1O
1.2 °C | O=C(O)c1ccc(NC(=S)Nc2nc(-c3ccc(C(F)(F)F)cc3)cs2)cc1O
0.9 °C | COc1cccc(-c2csc(NC(=S)Nc3ccc(C(=O)O)c(O)c3)n2)c1
1.3 °C | O=C(O)c1ccc(NC(=S)Nc2nc(-c3ccc(F)cc3)cs2)cc1O
1.8 °C | CC(=O)Nc1ccc(-c2csc(Nc3ccc(C(=O)O)c(O)c3)n2)cc1
1.8 °C | O=C(O)c1ccc(NC(=S)Nc2nc(-c3ccc([N+](=O)[O-])cc3)cs2)cc1O
1.1 °C | Cc1ccccc1-c1csc(NC(=S)Nc2ccc(C(=O)O)c(O)c2)n1
0.8 °C | CNS(=O)(=O)c1cccc(-c2csc(NC(=S)Nc3ccc(C(=O)O)c(O)c3)n2)c1
2.5 °C | CC(=O)Nc1ccc(-c2csc(NC(=S)Nc3ccc(C(=O)O)c(O)c3)n2)cc1
1.8 °C | O=C(O)c1ccc(NC(=S)Nc2nc(-c3ccc(F)c(F)c3)cs2)cc1O
1.2 °C | Cc1cccc(-c2csc(NC(=S)Nc3ccc(C(=O)O)c(O)c3)n2)c1
1.3 °C | O=C(O)c1ccc(NC(=S)Nc2nc(-c3ccc(F)c(S(=O)(=O)NC4CCCC4)c3)cs2)cc1O
1.9 °C | N#Cc1ccc(-c2csc(NC(=S)Nc3ccc(C(=O)O)c(O)c3)n2)c(F)c1

target: T1, NAD-dependent protein deacylase sirtuin-5, mitochondrial; experiment: Stabilization of wild type human SIRT5 assessed as melting temperature at 100 uM by thermal shift assay; in short: as §1
Target sequence in this assay (Q9NXA8 37-310 limits assumed): as above

Tm | SMILES
51 °C | Cc1ccc(C(=O)Nc2ccc(S(=O)(=O)O)c3cc(S(=O)(=O)O)cc(S(=O)(=O)O)c23)cc1NC(=O)c1cccc(NC(=O)Nc2cccc(C(=O)Nc3cc(C(=O)Nc4ccc(S(=O)(=O)O)c5cc(S(=O)(=O)O)cc(S(=O)(=O)O)c45)ccc3C)c2)c1
52.8 °C | CC(=O)Nc1ccc(-c2csc(Nc3ccc(C(=O)O)c(O)c3)n2)cc1
